Test results reported in ChEMBL document CHEMBL1139204, “Synthesis and biological activity of 5-aza-ellipticine derivatives” (Bioorg Med Chem Lett, 2007).
Calls of active or inactive are those of the source. The rule behind the calls is not given here.

Columns and labels:
NIH3T3 = test: Growth inhibition of mouse NIH3T3 cells by MTT assay; format: cell-based
Outline: (§1)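 MTT cytotoxicity assay in human colon adenocarcinoma HCT116 cells and murine NIH 3T3 fibroblast cells treated with the novel 5-aza-ellipticine derivatives; toxicity read by MTT reduction.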

HCT-116 = test: Growth inhibition of human HCT116 cells by MTT assay; format: functional, cell-based; outline: as §1
Homo sapiens = organism: Homo sapiens; test: Inhibition of topoisomerase 2-mediated kDNA de-catenation
Outline: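 Topoisomerase II decatenation of kinetoplast DNA (kDNA), run with a commercial kit following the manufacturer's recommended procedure. Decatenation depends on topo II double-strand break and re-ligation. A known topo II-active reference agent served as positive control.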

Row | SMILES | IC50 (NIH3T3) | IC50 (HCT-116) | Activity (Homo sapiens)
1 | COc1ccc2[nH]c3nc4ccnc(NCCCNCCCN)c4c(C)c3c2c1 | 1000 nM | – | –
2 | COc1ccc2[nH]c3nc4ccnc(Cl)c4c(C)c3c2c1 | > 1000 nM | > 1000 nM | –
3 | CC[n+]1c2ccnc(O)c2c(C)c2c3cc(OC)ccc3[nH]c21 | – | 3000 nM | –
4 | COc1ccc2[nH]c3c(c(C)c4c(NCCCN5CCN(CCCN)CC5)nccc4[n+]3C)c2c1 | – | > 10000 nM | –
5 | COc1ccc2[nH]c3c(c(C)c4c(O)nccc4[n+]3C)c2c1 | – | 200 nM | –
6 | CC[n+]1c2ccnc(NCCCNCCCN)c2c(C)c2c3cc(OC)ccc3[nH]c21 | – | 400 nM | –
7 | Cc1c2ccncc2c(C)c2c1[nH]c1ccccc12 [ELLIPTECINE] | 3 nM | 300 nM | Active
8 | COc1ccc2[nH]c3c(C)c4ccnc(NCCCN(C)CCCN)c4c(C)c3c2c1 | 20 nM | 70 nM | –
9 | COc1ccc2[nH]c3nc4ccnc(NCCCN(C)CCCN)c4c(C)c3c2c1 | 600 nM | 300 nM | Active
10 | COc1ccc2[nH]c3c(c(C)c4c(NCCCNCCCN)nccc4[n+]3C)c2c1 | – | 2000 nM | –
11 | CC[n+]1c2ccnc(NCCCNCCCNc3nccc4c3c(C)c3c5cc(OC)ccc5[nH]c3[n+]4CC)c2c(C)c2c3cc(OC)ccc3[nH]c21 | – | 300 nM | –
